Results reported in ChEMBL document CHEMBL3046326, “Screening of dialkoxybenzenes and disubstituted cyclopentene derivatives against the cabbage looper, Trichoplusia ni, for the discovery of new feeding and oviposition deterrents” (J Agric Food Chem, 2007).

Legend:
[1] = system: Trichoplusia ni; test: Oviposition deterrent activity against adult female Trichoplusia ni (cabbage looper) moths introduced along with male moths into oviposition cage containing compound pretreated cabbage leaves assessed as eggs laying on the leaf disks at 0.25% after 48 hr by oviposition choice bioassay; format: functional
Method in brief: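 Choice test with moths from larvae reared on normal diet from neonate to pupation. Pupae were sexed and held separately until emergence. Cabbage leaves were treated with test substance at 0.25% or left as control, and eggs per leaf were counted after 48 h. ODI = [(C − T)/(C + T)] × 100 from egg numbers on control and treated leaves.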

[2] = system: Trichoplusia ni; test: Toxicity against third-instar larval stage of Trichoplusia ni (cabbage looper) assessed as mortality measured after 24 hr by contact toxicity bioassay; format: functional
Method in brief: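 Third-instar larvae were hand-sprayed directly with test solutions in filter-paper-lined Petri dishes, then moved to dishes holding a small piece of artificial diet. Mortality was recorded at 24 h.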

[3] = system: Trichoplusia ni; test: Toxicity against third-instar larval stage of Trichoplusia ni (cabbage looper) assessed as mortality at 0.25% measured after 24 hr by contact toxicity bioassay; format: functional
Method in brief: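 Third-instar larvae were sprayed directly with test solution at 0.25% in filter-paper-lined Petri dishes. They were then moved to dishes holding a small piece of artificial diet. Mortality was scored 24 h after spraying. The test applied only to compounds giving >50% feeding deterrence at 50 µg/cm².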

[4] = system: Trichoplusia ni; test: Feeding deterrent activity against freshly molted third-instar larval stage of Trichoplusia ni (cabbage looper) after 3 to 5 hr by leaf disk choice bioassay; format: functional, organism-based
Method in brief: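 Choice test: freshly molted third instar larvae, starved 4–5 h, offered two leaf disks, one painted on each side with 10 µL test solution and one with carrier solvent only. Twenty-five larvae per treatment. Ended when ~50% of the control disk was eaten (normally 3–5 h). Consumed areas measured. DC50 derived by linear regression of at least four concentrations (3.12–25 µg/cm²).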

[5] = system: Trichoplusia ni; test: Feeding deterrent activity against freshly molted third-instar larval stage of Trichoplusia ni (cabbage looper), Trichoplusia ni at 50 ug/cm'2 after 3 to 5 hr by leaf disk choice bioassay; format: functional
Method in brief: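 Leaf disk choice with freshly molted third instar larvae starved 4–5 h. One disk was painted on each side with 10 µL solution giving 50 µg/cm², the other with carrier solvent. Twenty-five larvae per treatment, stopped at ~50% control disk consumption (3–5 h). Deterrence = [(C − T)/(C + T)] × 100 from consumed areas; mean ± SE, Tukey's test p < 0.05.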

[6] = system: Helicoverpa zea; test: Larvicidal activity against Helicoverpa zea (corn earworm) assessed as growth inhibition at 3 mM/kg relative to control by chronic feeding bioassay; format: functional; settings: read-out: GI

Row | Structure (SMILES) | Activity [1] | LC50 [2] | mortality [3] | DC50 [4] | Activity [5] | inhibition of growth at 3000 µM [6]
1 | CCOc1ccc(OCC)cc1 [1,4-DIETHOXYBENZENE] | 74.7% | 0.03% | 100% | 25.9 microg/cm2 | 80.8% | 
2 | CCCOc1ccccc1OCC [1-ethoxy-2-propoxybenzene] | 28.7% |  | 6.7% | 24.1 microg/cm2 | 71% | 
3 | CCCCCOc1cccc(OCC)c1 [1-ethoxy-3-pentoxybenzene] | 14.3% |  | 20% | 26.5 microg/cm2 | 69.8% | 
4 | CCCOc1cccc(OCC)c1 [1-ethoxy-3-propoxybenzene] | 14.3% |  | 20% | 26.5 microg/cm2 | 69.8% | 
5 | CCCCCOc1ccc(OCC)cc1 [1-ethoxy-4-pentoxybenzene] | 56.6% | 0.03% | 96.8% | 23.4 microg/cm2 | 90.7% | 
6 | CCCCOc1ccccc1OCCC(C)C [1-isopentoxy-2-butoxybenzene] | 29.4% |  | 10% | 32.5 microg/cm2 | 66.9% | 
7 | CCOc1ccccc1OCCC(C)C [1-isopentoxy-2-ethoxybenzene] | 29.4% |  | 10% | 32.5 microg/cm2 | 66.9% | 
8 | COc1ccccc1OCCC(C)C [1-isopentoxy-2-methoxybenzene] | 29.4% |  | 10% | 32.5 microg/cm2 | 66.9% | 
9 | CCCCCOc1ccccc1OCCC(C)C [1-isopentoxy-2-pentoxybenzene] | 29.4% |  | 10% | 32.5 microg/cm2 | 66.9% | 
10 | CCOc1cccc(OCCC(C)C)c1 [1-isopentyloxy-3-ethoxybenzene] | 35.7% |  | 20.8% | 19.8 microg/cm2 | 82.6% | 
11 | COc1cccc(OCCC(C)C)c1 [1-isopentyloxy-3-methoxybenzene] | 35.7% |  | 20.8% | 19.8 microg/cm2 | 82.6% | 
12 | CCCCCOc1cccc(OCCC(C)C)c1 [1-isopentyloxy-3-pentoxybenzene] | 35.7% |  | 20.8% | 19.8 microg/cm2 | 82.6% | 
13 | CCOc1ccc(OCCC(C)C)cc1 [1-isopentyloxy-4-ethoxybenzene] | 22.9% |  | 18.8% | 5.8 microg/cm2 | 100% | 
14 | COc1ccc(OCCC(C)C)cc1 [1-isopentyloxy-4-methoxybenzene] | 22.9% |  | 18.8% | 5.8 microg/cm2 | 100% | 
15 | CCCOc1ccc(OCCC(C)C)cc1 [1-isopentyloxy-4-propoxybenzene] | 22.9% |  | 18.8% | 5.8 microg/cm2 | 100% | 
16 | CCOc1cccc(OC)c1 [1-methoxy-3-ethoxybenzene] | 70.2% |  | 16.7% | 61.5 microg/cm2 | 54.8% | 
17 | CCCCCOc1cccc(OC)c1 [1-methoxy-3-pentoxybenzene] | 70.2% |  | 16.7% | 61.5 microg/cm2 | 54.8% | 
18 | CCCOc1cccc(OC)c1 [1-methoxy-3-propoxybenzene] | 70.2% |  | 16.7% | 61.5 microg/cm2 | 54.8% | 
19 | CCOc1ccc(OC)cc1 [1-methoxy-4-ethoxybenzene] | 6% | 0.03% | 23.3% | 34.6 microg/cm2 | 80.2% | 
20 | CCCCCOc1ccc(OC)cc1 [1-methoxy-4-pentoxybenzene] | 6% |  | 23.3% | 34.6 microg/cm2 | 80.2% | 
21 | CCCOc1ccc(OC)cc1 [1-methoxy-4-propoxybenzene] | 6% |  | 23.3% | 34.6 microg/cm2 | 53.4% | 
22 | CCCCOc1ccccc1OCCC [1-propoxy-2-butoxybenzene] | 31.7% |  | 13.8% | 19.4 microg/cm2 | 100% | 
23 | CCCCCOc1ccccc1OCCC [1-propoxy-2-pentoxybenzene] | 31.7% |  | 13.8% | 19.4 microg/cm2 | 100% | 
24 | CCCCCOc1cccc(OCCC)c1 [1-propoxy-3-pentoxybenzene] | 2.7% |  | 50% | 21.5 microg/cm2 | 98% | 
25 | CCCCCOc1ccc(OCCC)cc1 [1-propoxy-4-pentoxybenzene] | 9.6% |  | 53.1% | 39.7 microg/cm2 | 53.4% | 
26 | CCCOc1cccc(OCCC(C)C)c1 [3-PROPOXY-1-ISOPENTOXYBENZENE] | 35.7% |  | 20.8% | 19.8 microg/cm2 | 82.6% | 
27 | CCCOc1ccc(OCC)cc1 [4-ETHOXY-1-PROPOXYBENZENE] | 56.6% | 0.03% | 96.8% | 23.4 microg/cm2 | 53.4% | 
28 | C=C1C(=O)O[C@@H]2[C@H]1CC[C@H](C)[C@]1(O)C=CC(=O)[C@@]21C [PARTHENIN] |  |  |  |  |  | 59%
